Assay results: ChEMBL document CHEMBL1125788, “Synthesis and ocular antihypertensive activity of new imidazolidine derivatives containing a beta-blocking side chain” (J Med Chem, 1991)
Calls of active or inactive are those of the source.

Assays:
[1] = target: Beta-2 adrenergic receptor (Cavia porcellus, UniProt Q8K4Z4); experiment: The compound was tested for beta-adrenergic activity against Beta-2 adrenergic receptor from guinea pig trachea.
[2] = target: T1, Beta-1 adrenergic receptor (Cavia porcellus, UniProt B0FL73); experiment: The compound was tested for beta-adrenergic activity against Beta-1 adrenergic receptor from guinea pig left atria; conditions: read-out: pA2 (converted)
Procedure, shortened: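 Electrically paced isolated left atria (inotropy) from guinea pigs of 300-500 g, 2.5 Hz, 5 ms pulses at 50% above threshold. Phentolamine 3.15 × 10^-4 mmol/L in bath. Cumulative isoprenaline curves with ascorbic acid 1.13 × 10^-6 mol/L, before and after 30 min antagonist preincubation. Reported as pA2 or pD'2.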

[3] = target: T1, Beta-1 adrenergic receptor; experiment: The compound was tested for beta-adrenergic activity against Beta-1 adrenergic receptor from guinea pig right atria; conditions: read-out: pA2 (converted)
Procedure, shortened: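 Spontaneously beating isolated right atria (chronotropy) from guinea pigs of 300-500 g. Phentolamine 3.15 × 10^-4 mmol/L in bath. Isoprenaline cumulative curves with ascorbic acid 1.13 × 10^-6 mol/L, before and after 30 min antagonist preincubation. Reported as pA2 or pD'2.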

[4] = target: T2, Alpha-1A adrenergic receptor (Rattus norvegicus, UniProt P43140); experiment: The compound was tested for alpha-adrenergic activity against Alpha-1 adrenergic receptor from rat aorta.; conditions: read-out: pA2 (converted)
T2 sequence (P43140 whole entry): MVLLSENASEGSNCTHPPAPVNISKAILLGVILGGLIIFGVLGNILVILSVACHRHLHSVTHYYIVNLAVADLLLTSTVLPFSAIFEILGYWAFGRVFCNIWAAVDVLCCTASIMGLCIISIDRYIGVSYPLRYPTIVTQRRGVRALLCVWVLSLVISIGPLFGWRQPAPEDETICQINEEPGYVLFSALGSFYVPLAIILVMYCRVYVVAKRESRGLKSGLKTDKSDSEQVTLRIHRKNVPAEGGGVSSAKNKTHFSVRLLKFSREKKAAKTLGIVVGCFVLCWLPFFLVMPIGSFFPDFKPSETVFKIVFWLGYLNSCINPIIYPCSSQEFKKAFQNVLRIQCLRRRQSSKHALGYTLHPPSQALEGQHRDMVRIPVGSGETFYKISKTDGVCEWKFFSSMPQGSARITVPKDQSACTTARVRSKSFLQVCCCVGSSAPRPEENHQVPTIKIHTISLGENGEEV
Procedure, shortened: (§1)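 Isolated rat aorta strips at 2 g resting tension, stabilized about 1 h. Beta-receptors blocked with propranolol 10^-6 mol/L for 30 min. ED50 by Ariens–Van Rossum. Intrinsic activity = maximum response relative to norepinephrine. Antagonism as pA2 (Schild) or, if non-competitive, pD'2.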

[5] = target: T3, Alpha-1A adrenergic receptor (Rattus norvegicus) (UniProt P43140); experiment: Intrinsic activity expressed as ratio of maximum responses to the compound to the maximum response to norepinephrine; IN-Inactive up to a concentration of 1*10e-3 M; type: functional
T3 sequence (whole entry): T2 sequence (P43140 whole entry)
Procedure, shortened: as §1, with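 “min. Cumulative norepinephrine curve (10^-10 to 10^-7 mol/L) with ascorbic acid 1.13 × 10^-6 mol/L present.” for “min.”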

[6] = target: T3, Alpha-1A adrenergic receptor (Rattus norvegicus); experiment: The compound was tested for alpha-adrenergic activity against Alpha-1 adrenergic receptor from rat aorta;IN- Inactive up to a concentration of 1*10e-3 M
Procedure, shortened: as §1, with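 “min. Cumulative norepinephrine curve (10^-10 to 10^-7 mol/L) with ascorbic acid 1.13 × 10^-6 mol/L present.” for “min.”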

[7] = target: T4, Adrenergic receptor alpha-2 (Homo sapiens) (UniProt P08913+P18825+P18089); conditions: Cavia porcellus
[8] = target: T4, Adrenergic receptor alpha-2 (Homo sapiens); experiment: The compound was tested for alpha-adrenergic activity against alpha-2 adrenergic receptor from guinea pig vas up to a concentration of 1*10e-3 M; conditions: Cavia porcellus; target entry is the homologue from another species
[9] = target: T3, Alpha-1A adrenergic receptor (Rattus norvegicus)
[10] = target: T3, Alpha-1A adrenergic receptor (Rattus norvegicus); remark: listed apart in the source
[11] = target: T4, Adrenergic receptor alpha-2 (Homo sapiens); conditions: Cavia porcellus; remark: listed apart in the source
[12] = target: T3, Alpha-1A adrenergic receptor (Rattus norvegicus); experiment: Intrinsic activity expressed as ratio of maximum responses to the compound to the maximum response to norepinephrine; IN-Inactive up to a concentration of 1*10e-4 M; type: functional
Procedure, shortened: as §1, with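 “min. Cumulative norepinephrine curve (10^-10 to 10^-7 mol/L) with ascorbic acid 1.13 × 10^-6 mol/L present.” for “min.”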

[13] = target: T5, Adrenergic receptor alpha-2 (Homo sapiens, UniProt P08913+P18825+P18089); experiment: The compound was tested for alpha-adrenergic activity against alpha-2 adrenergic receptor from guinea pig vas deferens.; parameters: species or system Cavia porcellus; conditions: target entry is the homologue from another species
T5 sequence (P08913 whole entry): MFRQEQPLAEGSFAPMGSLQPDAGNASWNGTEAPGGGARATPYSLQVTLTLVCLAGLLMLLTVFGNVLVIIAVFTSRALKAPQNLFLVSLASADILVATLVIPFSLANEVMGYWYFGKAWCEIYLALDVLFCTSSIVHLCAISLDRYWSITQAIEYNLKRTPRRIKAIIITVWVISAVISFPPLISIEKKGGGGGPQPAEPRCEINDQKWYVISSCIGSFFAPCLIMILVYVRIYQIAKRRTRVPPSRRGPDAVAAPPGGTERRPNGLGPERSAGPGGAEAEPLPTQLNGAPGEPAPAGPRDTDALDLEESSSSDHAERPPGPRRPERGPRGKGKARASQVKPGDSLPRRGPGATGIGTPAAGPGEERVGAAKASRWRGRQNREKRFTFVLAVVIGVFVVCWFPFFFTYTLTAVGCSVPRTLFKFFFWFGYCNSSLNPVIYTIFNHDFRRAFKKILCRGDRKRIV
T5 sequence (P18825 whole entry): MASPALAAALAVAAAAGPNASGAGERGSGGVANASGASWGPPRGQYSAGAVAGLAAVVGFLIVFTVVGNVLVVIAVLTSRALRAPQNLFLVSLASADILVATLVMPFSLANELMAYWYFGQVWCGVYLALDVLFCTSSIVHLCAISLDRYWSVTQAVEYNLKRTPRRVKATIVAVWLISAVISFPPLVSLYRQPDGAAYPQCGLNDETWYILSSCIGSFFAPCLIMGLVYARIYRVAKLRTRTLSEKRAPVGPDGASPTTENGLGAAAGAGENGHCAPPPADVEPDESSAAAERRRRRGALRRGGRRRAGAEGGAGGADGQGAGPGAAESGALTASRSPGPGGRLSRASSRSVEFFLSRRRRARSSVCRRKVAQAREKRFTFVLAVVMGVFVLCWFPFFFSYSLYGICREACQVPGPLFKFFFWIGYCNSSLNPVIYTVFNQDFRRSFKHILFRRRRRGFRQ
T5 sequence (P18089 whole entry): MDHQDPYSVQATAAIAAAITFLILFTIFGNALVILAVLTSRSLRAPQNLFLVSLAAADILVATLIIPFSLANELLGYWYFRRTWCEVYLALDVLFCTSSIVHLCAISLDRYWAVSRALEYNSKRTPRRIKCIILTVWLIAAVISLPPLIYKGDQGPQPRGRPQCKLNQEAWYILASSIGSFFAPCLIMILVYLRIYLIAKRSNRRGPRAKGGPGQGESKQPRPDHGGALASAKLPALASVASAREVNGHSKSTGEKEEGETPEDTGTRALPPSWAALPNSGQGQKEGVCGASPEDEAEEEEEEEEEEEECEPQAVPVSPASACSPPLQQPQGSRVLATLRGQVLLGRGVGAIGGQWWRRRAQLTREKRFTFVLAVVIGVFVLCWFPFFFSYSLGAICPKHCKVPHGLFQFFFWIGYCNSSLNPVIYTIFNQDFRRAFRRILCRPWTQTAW

[14] = target: Beta-2 adrenergic receptor (Cavia porcellus) (UniProt Q8K4Z4)
[15] = target: T3, Alpha-1A adrenergic receptor (Rattus norvegicus); remark: listed apart in the source
[16] = target: T4, Adrenergic receptor alpha-2 (Homo sapiens); conditions: Cavia porcellus; remark: listed apart in the source
[17] = target: T3, Alpha-1A adrenergic receptor (Rattus norvegicus); experiment: Intrinsic activity expressed as ratio of maximum responses to the compound to the maximum response to norepinephrine; IN-Inactive up to a concentration of 1*10e-5 M; type: functional
Procedure, shortened: as §1, with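 “min. Cumulative norepinephrine curve (10^-10 to 10^-7 mol/L) with ascorbic acid 1.13 × 10^-6 mol/L present.” for “min.”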

[18] = target: T3, Alpha-1A adrenergic receptor (Rattus norvegicus); remark: listed apart in the source

T1 sequence (B0FL73 whole entry): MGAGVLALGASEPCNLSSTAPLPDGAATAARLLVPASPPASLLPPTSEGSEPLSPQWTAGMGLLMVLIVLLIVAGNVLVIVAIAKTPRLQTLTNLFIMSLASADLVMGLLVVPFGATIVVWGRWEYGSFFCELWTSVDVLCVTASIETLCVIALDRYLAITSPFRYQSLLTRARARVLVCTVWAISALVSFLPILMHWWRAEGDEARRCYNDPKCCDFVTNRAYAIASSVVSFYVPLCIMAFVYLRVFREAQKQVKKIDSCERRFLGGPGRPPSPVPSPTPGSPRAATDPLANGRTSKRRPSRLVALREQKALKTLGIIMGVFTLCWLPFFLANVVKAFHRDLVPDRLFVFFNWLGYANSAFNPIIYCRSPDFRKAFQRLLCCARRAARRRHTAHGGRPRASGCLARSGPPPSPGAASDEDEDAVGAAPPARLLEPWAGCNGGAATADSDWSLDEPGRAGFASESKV
Beta-2 adrenergic receptor, sequence (Q8K4Z4 whole entry): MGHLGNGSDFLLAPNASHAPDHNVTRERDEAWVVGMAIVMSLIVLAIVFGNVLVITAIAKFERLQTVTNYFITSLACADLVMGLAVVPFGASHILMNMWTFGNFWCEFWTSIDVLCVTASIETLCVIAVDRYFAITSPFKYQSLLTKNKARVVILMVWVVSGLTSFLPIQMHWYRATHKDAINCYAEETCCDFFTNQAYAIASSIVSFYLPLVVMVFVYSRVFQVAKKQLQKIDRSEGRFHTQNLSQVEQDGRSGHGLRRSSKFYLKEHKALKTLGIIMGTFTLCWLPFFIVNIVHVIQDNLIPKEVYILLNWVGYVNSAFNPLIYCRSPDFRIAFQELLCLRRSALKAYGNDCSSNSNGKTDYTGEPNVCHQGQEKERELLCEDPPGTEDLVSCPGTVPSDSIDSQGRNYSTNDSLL
Beta-2 adrenergic receptor (Cavia porcellus), sequence (Q8K4Z4 whole entry, looked up): as the sequence (Q8K4Z4 whole entry) above

Compound | Kb [1] | Kb [2] | Kb [3] | Kb [4] | pD2 [7] | other results
C/C(=N\OCC(O)CNC(C)(C)C)c1cc(Cl)c(NC2=NCCN2)c(Cl)c1 (stereo in doubt; (-)-3) [listing 1 of 2 here] | 100 µM | 25.1 µM | 50.1 µM | 12.6 µM | – | –
C/C(=N\OCC(O)CNC(C)(C)C)c1cc(Cl)c(NC2=NCCN2)c(Cl)c1 (stereo in doubt; (-)-3) [listing 2 of 2 here] | – | – | – | – | 4.9 | Intrinsic activity [5]: inactive; pD2 [6]: inactive; pA2 [8]: inactive
Clc1cccc(Cl)c1NC1=NCCN1 | – | – | – | – | – | pD2 [9]: 7.84
C/C(=N\OCC(O)CNC(C)(C)C)c1cc(Cl)c(NC2=NCCN2)c(Cl)c1 (single isomer, unassigned; (+)) [listing 1 of 2 here] | 79.4 µM | 50.1 µM | 50.1 µM | 7.94 µM | – | –
C/C(=N\OCC(O)CNC(C)(C)C)c1cc(Cl)c(NC2=NCCN2)c(Cl)c1 (stereo in doubt; 3) [listing 1 of 2 here] | 100 µM | 39.8 µM | 39.8 µM | 4.07 µM | – | –
Clc1cccc(Cl)c1N=C1NCCN1 [CLONIDINE] | – | 63.1 µM | 39.8 µM | – | – | –
C/C(=N\OCC(O)CNC(C)(C)C)c1cc(Cl)c(NC2=NCCN2)c(Cl)c1 (stereo in doubt; 3) [listing 2 of 2 here] | – | – | – | – | 4.63 | Intrinsic activity [5]: inactive; pD2 [6]: inactive; pA2 [8]: inactive
C/C(=N\OCC(O)CNC(C)(C)C)c1cc(Cl)c(OC(C)C2=NCCN2)c(Cl)c1 (stereo unspecified) | 15.8 µM | 1.45 µM | 1.48 µM | 3.98 µM | 3.93 | pD2 [10]: inactive; pA2 [11]: inactive; Intrinsic activity [12]: inactive
C/C(=N\OCC(O)CNC(C)(C)C)c1cc(Cl)c(NC2=NCCN2)c(Cl)c1 (single isomer, unassigned; (+)) [listing 2 of 2 here] | – | – | – | – | 5.1 | Intrinsic activity [5]: inactive; pD2 [6]: inactive; pA2 [8]: inactive
CC(C)(C)NCC(O)COc1cc(Cl)c(NC2=NCCN2)c(Cl)c1 (stereo unspecified) | – | > 100 µM | 50.1 µM | > 63.1 µM | 3.52 | pA2 [13]: 5.12; pA2 [14]: inactive; pD2 [10]: inactive; Intrinsic activity [12]: inactive
CC(C)(C)NCC(O)COCC1CN=C(Nc2c(Cl)cccc2Cl)N1 (stereo unspecified) | – | > 10 µM | 1.02 µM | – | 6.4 | pD2 [15]: inactive; pA2 [14]: inactive; pA2 [16]: inactive; Intrinsic activity [17]: inactive; pA2 [18]: inactive
